Test results as given in ChEMBL document CHEMBL1133569, “A potent, long-acting, orally active (2R)-2-[(1R)-3, 3-difluorocyclopentyl]-2-hydroxy-2-phenylacetamide: novel muscarinic M(3) receptor antagonist with high selectivity for M(3) over M(2) receptors” (J Med Chem, 2000).

What was measured:
[1] = target: T1, Muscarinic acetylcholine receptor M2 (Homo sapiens, UniProt P08172); experiment: Inhibition of [3H]NMS binding to human muscarinic acetylcholine receptor M2 expressed in CHO cells; type: cell-based
T1 sequence (P08172 whole entry): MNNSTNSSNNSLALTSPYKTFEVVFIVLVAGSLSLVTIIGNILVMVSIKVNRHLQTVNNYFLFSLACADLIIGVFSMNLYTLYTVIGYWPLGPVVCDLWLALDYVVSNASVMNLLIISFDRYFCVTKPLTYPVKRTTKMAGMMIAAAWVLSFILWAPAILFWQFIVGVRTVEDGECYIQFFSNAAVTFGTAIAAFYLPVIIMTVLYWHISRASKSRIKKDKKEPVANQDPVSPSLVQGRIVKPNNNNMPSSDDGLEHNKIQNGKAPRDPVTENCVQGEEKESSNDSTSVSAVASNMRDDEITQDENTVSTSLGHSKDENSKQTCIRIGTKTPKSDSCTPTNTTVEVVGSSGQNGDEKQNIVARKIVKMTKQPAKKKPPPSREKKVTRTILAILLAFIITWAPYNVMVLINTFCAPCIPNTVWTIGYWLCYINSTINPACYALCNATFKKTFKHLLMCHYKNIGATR
Summary of the method: (§1)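 Competition binding against [3H]-NMS on membranes from CHO cells expressing cloned human m2 or m3 receptors. Affinity is taken from inhibition of specific binding, as the mean of two or more independent assays.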

[2] = organism: Homo sapiens; experiment: In vitro metabolic stability in human hepatic microsomes (1 mg protein/mL), expressed as the percent remaining after 30 min of incubation at […].; type: functional; settings: Liver, 37 °C
Summary of the method: (§2)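 Test compound at 10 µM incubated 30 min at 37 °C with dog or human hepatic microsomes (1 mg protein/mL). Read-out is percent of parent remaining. More than 2 determinations.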

[3] = organism: Canis familiaris; experiment: In vitro metabolic stability in dog hepatic microsomes (1 mg protein/mL), expressed as the percent remaining after 30 min of incubation at […].; type: functional; settings: Canis lupus familiaris, Liver, 37 °C; summary of the method: as §2
[4] = target: T2, Muscarinic acetylcholine receptor M3 (Homo sapiens, UniProt P20309); experiment: Inhibition of [3H]NMS binding to human muscarinic acetylcholine receptor M3 expressed in CHO cells; type: cell-based; summary of the method: as §1
T2 sequence (P20309 whole entry): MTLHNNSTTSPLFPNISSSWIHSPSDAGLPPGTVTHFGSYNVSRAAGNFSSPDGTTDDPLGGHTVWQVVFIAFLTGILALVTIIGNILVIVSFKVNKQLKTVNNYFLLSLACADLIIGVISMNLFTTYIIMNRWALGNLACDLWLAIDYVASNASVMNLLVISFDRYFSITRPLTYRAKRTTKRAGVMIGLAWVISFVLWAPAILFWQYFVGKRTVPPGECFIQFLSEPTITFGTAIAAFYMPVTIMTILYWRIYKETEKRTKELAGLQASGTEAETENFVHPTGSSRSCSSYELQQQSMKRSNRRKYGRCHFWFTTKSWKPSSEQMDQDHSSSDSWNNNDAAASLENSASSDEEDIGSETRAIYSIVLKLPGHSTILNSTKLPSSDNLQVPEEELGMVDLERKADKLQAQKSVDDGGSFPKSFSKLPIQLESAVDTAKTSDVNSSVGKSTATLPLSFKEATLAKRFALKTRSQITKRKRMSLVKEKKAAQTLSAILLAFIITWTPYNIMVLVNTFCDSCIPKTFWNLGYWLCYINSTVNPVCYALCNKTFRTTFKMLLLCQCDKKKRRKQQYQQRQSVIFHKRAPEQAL

[5] = test system: Canis familiaris; experiment: Metacholine provocation test was conducted 4 hr after oral administration (1 mg/kg) in anesthetized dogs. The bronchodilatory activity is expressed as shifts; type: functional, Canis lupus familiaris
[6] = target: T2, Muscarinic acetylcholine receptor M3; experiment: Ability to inhibit binding of [3H]NMS was determined by receptor binding assay using membranes from chinese hamster ovary (CHO) cells expressing cloned Muscarinic acetylcholine receptor M3; type: cell membranes
Summary of the method: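 Radioligand displacement of [3H]-NMS specific binding on membranes prepared from CHO cells transfected with cloned human m3 receptor. Affinity was derived from inhibition of specific binding. Each value is the mean of two or more independent assays.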

[7] = organism: Homo sapiens; experiment: In vitro metabolic stability in human hepatic microsomes (1 mg protein/mL) was reported as the percent remaining after 30 min of incubation […]; type: functional; settings: Liver; summary of the method: as §2

Structure (SMILES) | Ki [1] [µM] | Metabolic stability [2] [%] | Metabolic stability [3] [%] | Ki [4] [µM] | Activity [5] | Ki [6] [µM] | Metabolic stability [7] [%]
O=C(NC1CCN(Cc2ccccn2)CC1)[C@](O)(c1ccccc1)[C@@H]1CCC(F)(F)C1 | 2.4 | 60 | 45 | 0.013 | – | – | –
CC(C)=CCCN1CCC(NC(=O)[C@](O)(c2ccccc2)[C@H]2CC[C@H](O)C2)CC1 | 2.3 | 76 | 75 | 0.018 | 2.9 | – | –
CC(C)=CCCN1CCC(NC(=O)[C@](O)(c2ccccc2)[C@H]2CCC(F)(F)C2)CC1 | 1.4 | 75 | 77 | 0.016 | – | – | –
Nc1cccc(CN2CCC(NC(=O)[C@](O)(c3ccccc3)[C@@H]3CCC(F)(F)C3)CC2)c1 | 0.33 | 90 | 88 | 0.0069 | – | – | –
Cc1cccc(CN2CCC(NC(=O)[C@](O)(c3ccccc3)[C@@H]3CCC(F)(F)C3)CC2)n1 | – | 52 | 24 | – | – | – | –
O=C(NC1CCN(CC2CCCCC2)CC1)C(O)(c1ccccc1)C1CCCC1 (centres undefined) | 3.3 | – | – | 0.017 | – | – | –
CC(C)=CCCN1CCC(NC(=O)[C@](O)(c2ccccc2)[C@H]2CC[C@H](F)C2)CC1 | 1.3 | 66 | 60 | 0.019 | – | – | –
O=C(NC1CCN(Cc2cccnc2)CC1)C(O)(c1ccccc1)C1CCCC1 (centres undefined) | 4.6 | – | – | 0.1 | – | – | –
O=C(NC1CCN(Cc2cccc(CO)c2)CC1)[C@](O)(c1ccccc1)[C@@H]1CCC(F)(F)C1 | 6.9 | 34 | 73 | – | 3.1 | – | –
Cc1ccccc1CN1CCC(NC(=O)C(O)(c2ccccc2)C2CCCC2)CC1 (centres undefined) | 37 | – | – | 0.22 | – | – | –
O=C(NC1CCN(Cc2ccccc2)CC1)[C@](O)(c1ccccc1)[C@@H]1CCC(F)(F)C1 | 0.26 | 47 | 45 | 0.0038 | – | – | –
CC(C)=CCCN1CCC(NC(=O)[C@](O)(c2ccccc2)[C@H]2CC[C@@H](F)C2)CC1 | 2.3 | 75 | 64 | 0.011 | – | – | –
Cc1cccc(CN2CCC(NC(=O)C(O)(c3ccccc3)C3CCCC3)CC2)n1 (centres undefined) | 2.4 | – | – | 0.011 | – | – | –
NCc1cccc(CN2CCC(NC(=O)[C@](O)(c3ccccc3)[C@@H]3CCC(F)(F)C3)CC2)c1 | 3.4 | 80 | 77 | 0.021 | – | – | –
O=C(NC1CCN(Cc2ccsc2)CC1)C(O)(c1ccccc1)C1CCCC1 (centres undefined) | 0.079 | – | – | 0.0036 | – | – | –
COc1cccc(CN2CCC(NC(=O)C(O)(c3ccccc3)C3CCCC3)CC2)c1 (centres undefined) | 0.27 | – | – | 0.0059 | – | – | –
O=C(NC1CCN(CC2CCCC2)CC1)C(O)(c1ccccc1)C1CCCC1 (centres undefined) | 14 | – | – | 0.27 | – | – | –
O=C(NC1CCN(CC2CCCCCC2)CC1)C(O)(c1ccccc1)C1CCCC1 (centres undefined) | 3.1 | – | – | 0.012 | – | – | –
Cc1cccc(CN2CCC(NC(=O)C(O)(c3ccccc3)C3CCCC3)CC2)c1 (centres undefined) | 0.07 | – | – | 0.0023 | – | – | –
Nc1ccc(CN2CCC(NC(=O)[C@](O)(c3ccccc3)[C@@H]3CCC(F)(F)C3)CC2)cc1F | 0.31 | 78 | 78 | 0.0061 | – | – | –

Structure (SMILES) | Ki [1] [µM] | Metabolic stability [2] [%] | Metabolic stability [3] [%] | Ki [4] [µM] | Activity [5] | Ki [6] [µM] | Metabolic stability [7] [%]
Cc1cc(CN2CCC(NC(=O)C(O)(c3ccccc3)C3CCCC3)CC2)cs1 (centres undefined) | 0.024 | – | – | 0.0035 | – | – | –
O=C(NC1CCN(Cc2ccccn2)CC1)C(O)(c1ccccc1)C1CCCC1 (centres undefined) | 0.32 | – | – | 0.014 | – | – | –
COc1cccc(CN2CCC(NC(=O)[C@](O)(c3ccccc3)[C@@H]3CCC(F)(F)C3)CC2)c1 | – | 46 | 53 | – | – | – | –
Nc1ccc(CN2CCC(NC(=O)[C@](O)(c3ccccc3)[C@@H]3CCC(F)(F)C3)CC2)cc1 | 0.22 | 88 | 89 | 0.0078 | 43 | – | –
O=C(NC1CCN(CC2CCCCCC2)CC1)[C@](O)(c1ccccc1)[C@@H]1CCC(F)(F)C1 | 17 | – | – | – | – | 0.028 | –
O=C(NC1CCN(Cc2ccccc2)CC1)C(O)(c1ccccc1)C1CCCC1 (centres undefined) | 0.03 | – | – | – | – | – | –
O=C(NC1CCN(Cc2ccsc2)CC1)[C@](O)(c1ccccc1)[C@@H]1CCC(F)(F)C1 | – | 35 | 37 | – | – | – | –
Cc1cccc(CN2CCC(NC(=O)[C@](O)(c3ccccc3)[C@@H]3CCC(F)(F)C3)CC2)c1 | 0.31 | 55 | 32 | – | 25 | 0.002 | –
O=C(NC1CCN(CC2CCCCCCC2)CC1)C(O)(c1ccccc1)C1CCCC1 (centres undefined) | 9.4 | – | – | 0.093 | – | – | –
Nc1cccc(CN2CCC(NC(=O)[C@](O)(c3ccccc3)[C@@H]3CCC(F)(F)C3)CC2)n1 | 0.53 | 80 | 84 | 0.0028 | >64 | – | –
CC(C)=CCCN1CCC(NC(=O)[C@](O)(c2ccccc2)C2CCCC2)CC1 | 0.49 | 54 | 31 | – | 5.2 | – | –
Nc1ccc(CN2CCC(NC(=O)[C@](O)(c3ccccc3)[C@@H]3CCC(F)(F)C3)CC2)nc1 | 0.93 | – | – | 0.015 | – | – | –
O=C(NC1CCN(Cc2cccc(F)c2)CC1)[C@](O)(c1ccccc1)[C@@H]1CCC(F)(F)C1 | 0.48 | – | 23 | 0.0031 | – | – | 52
O=C(NC1CCN(Cc2ccoc2)CC1)C(O)(c1ccccc1)C1CCCC1 (centres undefined) | 1.8 | – | – | 0.05 | – | – | –
O=C(NC1CCN(CC2CCCCC2)CC1)[C@](O)(c1ccccc1)[C@@H]1CCC(F)(F)C1 | 21 | 86 | 70 | 0.018 | 2.3 | – | –
Cc1ccc(CN2CCC(NC(=O)C(O)(c3ccccc3)C3CCCC3)CC2)cc1 (centres undefined) | 0.022 | – | – | 0.0064 | – | – | –
CC(C)=CCCN1CCC(NC(=O)[C@](O)(c2ccccc2)[C@@H]2CCC(F)(F)C2)CC1 | 2 | 68 | 70 | 0.0062 | 4.2 | – | –
O=C(NC1CCN(Cc2ccncc2)CC1)C(O)(c1ccccc1)C1CCCC1 (centres undefined) | 6.4 | – | – | 0.19 | – | – | –
O=C(NC1CCN(Cc2cccc(O)c2)CC1)[C@](O)(c1ccccc1)[C@@H]1CCC(F)(F)C1 | 0.037 | 56 | 73 | 0.0054 | – | – | –
